The values below come from ChEMBL document CHEMBL1772997 (J Med Chem, 2011).

The target in test [1] is T1, Melatonin receptor type 1B (Homo sapiens, UniProt P49286).
T1 sequence (P49286 whole entry): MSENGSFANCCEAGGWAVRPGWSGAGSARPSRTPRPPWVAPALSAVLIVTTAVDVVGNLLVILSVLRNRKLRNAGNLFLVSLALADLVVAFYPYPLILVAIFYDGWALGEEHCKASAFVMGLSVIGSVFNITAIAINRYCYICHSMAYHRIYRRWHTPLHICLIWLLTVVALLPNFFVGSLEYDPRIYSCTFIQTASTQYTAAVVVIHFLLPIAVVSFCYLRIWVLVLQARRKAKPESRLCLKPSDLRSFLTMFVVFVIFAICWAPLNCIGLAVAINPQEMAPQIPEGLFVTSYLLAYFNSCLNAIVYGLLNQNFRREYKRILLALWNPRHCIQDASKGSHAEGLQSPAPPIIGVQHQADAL
As to the kind of experiment: Displacement of [125I]-2-iodomelatonin from human MT2 receptor expressed on CHO cells microscintillation counting. The class given is cell-based.

The species named for another test is Homo sapiens. As to the kind of experiment: Selectivity ratio, ratio of Ki for human MT1 receptor over Ki for human MT2 receptor.
Test [2] concerns the target T2, Melatonin receptor type 1A (Homo sapiens, UniProt P48039). The experiment in a line: Displacement of [125I]-2-iodomelatonin from human MT1 receptor expressed on CHO cells by microscintillation counting. The test is classed as cell-based. A general note: Loss of bound radioactivity is the signal in a displacement assay; it reports binding, not function.
Test [3] has as its target T2, Melatonin receptor type 1A. The experiment in a line: Agonist activity at human MT1 receptor expressed in CHO cells assessed as inhibition of forskolin-induced cAMP accumulation after 30 mins by EnVision Multilabel Plate Readers. The test is classed as functional, cell-based. A general note: Cyclic AMP is a second messenger, typically raised through Gs and lowered through Gi signalling.

Test [4] relates to Mus musculus. As to the kind of experiment: Chronobiotic activity in ICR mouse assessed as reentrainment for 8 hrs advance of dark phase at 30 mg/kg, ip administered 1 hr before dark period once daily for 3 days by running-wheel activity assay. The test is classed as functional, organism-based. The arrangement: dose 30 mg/kg. A digest of the protocol:
(§1)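 Male ICR mice (6 weeks old), housed individually with running wheels under 12/12 light/dark, habituated at least 2 weeks; dark phase then advanced 8 h and kept 14 days. Dosed ip once daily 1 h before dark from shift day, suspended in 0.5% methylcellulose saline, 10 mL/kg. Days to reentrainment: onset advanced >7 h for ≥3 consecutive days, else scored 14 days.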

Test [5] concerns Mus musculus. The experiment in a line: Chronobiotic activity in ICR mouse assessed as reentrainment for 8 hrs advance of dark phase at 3 mg/kg, ip administered 1 hr before dark period once daily for 3 days by running-wheel activity assay. The class given is functional, organism-based. Set-up: dose 3 mg/kg. A digest of the protocol:
as §1

Test [6] concerns the target T1, Melatonin receptor type 1B. As to the kind of experiment: Agonist activity at human MT2 receptor expressed in CHO cells assessed as inhibition of forskolin-induced cAMP accumulation after 30 mins by EnVision Multilabel Plate Readers. The test is classed as functional, cell-based.
For test [7], the target named is T3, Melatonin receptor type 1B (Homo sapiens) (UniProt P49286).
T3 sequence (whole entry): T1 sequence (P49286 whole entry)
The experiment in a line: Ratio of compound Ki to melatonin Ki for human MT2 receptor expressed on CHO cells by radioligand displacement assay. The class given is cell-based. The gist of the method: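 Membranes from CHO cells stably expressing human MT1 or MT2, in 50 mM Tris-HCl pH 7.7. Incubated with 2-[¹²⁵I]iodomelatonin, 40 pM for MT1 or 80 pM for MT2, 150 min at 25 °C. […] IC50 by three-parameter fit, Ki by Cheng–Prusoff using Kd 33.9 pM for MT1 and 72.6 pM for MT2.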

Test [8] addresses T3, Melatonin receptor type 1B (Homo sapiens). As to the kind of experiment: Agonist activity at human MT2 receptor expressed in CHO cells assessed as inhibition of forskolin-induced cAMP accumulation after 30 mins by EnVision Multilabel Plate Readers relative to control. The class given is functional, cell-based. The gist of the method: (§2)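 Stable CHO line expressing human MT2, suspended in modified HBSS with 5 mM HEPES pH 7.4, 0.1% BSA, 100 μM IBMX and 100 μM Ro20-1724; 6 × 10⁴ cells/well. Compound added, then forskolin (final 2 μM), 30 min at room temperature; AlphaScreen cAMP read after 12 h in dark.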

The target is the same in test [9]. As to the kind of experiment: Partial agonist activity at human MT2 receptor expressed in CHO cells assessed as inhibition of forskolin-induced cAMP accumulation after 30 mins by EnVision Multilabel Plate Readers relative to control. The test is classed as functional, cell-based. A digest of the protocol: as §2

Active and inactive are the calls of the source. The rule behind the calls is not given here. Some results are limits rather than exact numbers.

T2 sequence (P48039 whole entry): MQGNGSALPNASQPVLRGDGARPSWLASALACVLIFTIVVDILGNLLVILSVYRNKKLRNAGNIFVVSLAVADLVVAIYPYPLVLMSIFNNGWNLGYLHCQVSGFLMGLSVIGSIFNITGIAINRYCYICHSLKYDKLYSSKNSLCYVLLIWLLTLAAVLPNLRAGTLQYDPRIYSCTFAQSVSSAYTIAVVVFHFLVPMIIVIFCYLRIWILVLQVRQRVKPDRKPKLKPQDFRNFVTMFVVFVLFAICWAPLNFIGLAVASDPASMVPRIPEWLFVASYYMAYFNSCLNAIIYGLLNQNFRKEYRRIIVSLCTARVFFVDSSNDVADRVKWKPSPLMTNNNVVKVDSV

Consider `CC(=O)NCCC1=C(Cc2ccsc2)Cc2ccc3c(c21)CCO3`, for which the Ki (in general, the equilibrium dissociation constant of an inhibitor or competing ligand from its target) in test [1] is 0.0067 nM; in test [2], 0.88 nM. In the test listed under Homo sapiens, the Ratio Ki worked out at 132.
In the same order, the values of `CC(=O)NCCC1=C(c2ccccc2OC(C)C)Cc2ccc3c(c21)CCO3` are 0.34 nM, over 100 nM and over 292.
Consider `CC(=O)NCCC1=C(CC2CCCCC2)Cc2ccc3c(c21)CCO3`, for which the EC50 (in general, the concentration needed to bring the measured effect to its halfway point) in test [3] is 4.47 nM; in [6], 1.32 nM. The Ki in [1] stood at 0.012 nM; in test [2], 9.2 nM. Besides, the result in the test on Mus musculus [4] and in the test on Mus musculus [5] was Active. For the same compound, the Ratio Ki is 799 in the test listed under Homo sapiens and 18 in [7]. The Emax (in general, the size of the effect at its maximum, as opposed to the concentration needed) in test [8] was determined as 99%.
For the compound `CC(C)C1=C(CCNC(=O)C2CC2)c2c(ccc3c2CCO3)C1`, the Ki came out at 0.035 nM in [1] and 0.11 nM in [2]. The Ratio Ki in the test listed under Homo sapiens stood at 3.2.
In the case of `CC(=O)NCCC1=C(c2ccoc2)Cc2ccc3c(c21)CCO3`, the values for the Ki in test [1] and in test [2] were 0.0096 nM and 0.0065 nM, respectively. Further, the Ratio Ki in the test listed under Homo sapiens was determined as 0.68.
Turning to `CC(=O)NCCC1=C(c2cccnc2)Cc2ccc3c(c21)CCO3`, the Ki in test [1] came to 0.034 nM; in test [2], 0.069 nM. Also, the Ratio Ki in the test listed under Homo sapiens was determined as 2.1.
In the same order, the values of `COc1cccc(C2=C(CCNC(C)=O)c3c(ccc4c3CCO4)C2)c1` are 0.009 nM, 0.057 nM and 6.3.
As to `CC(C)C1=C(CCNC(=O)C(F)(F)F)c2c(ccc3c2CCO3)C1`, the Ki in [1] stood at 0.01 nM; in test [2], 0.032 nM. The Ratio Ki in the test filed under Homo sapiens was 3.1.
Turning to `CC(=O)NCCC1=C(c2cccc(C(C)C)c2)Cc2ccc3c(c21)CCO3`, the EC50 in [3] is 3.02 nM. In addition, the Ki was determined as 0.011 nM in [1] and 13 nM in test [2]. The Emax in [9] turned out to be 72.8%. Besides, the Ratio Ki came out at 1200 in the test listed under Homo sapiens and 19 in [7].
With `CC(=O)NCCC1=CCc2ccc3c(c21)CCO3`, the Ki in [1] came to 0.022 nM; in test [2], 0.045 nM. Moreover, the Ratio Ki in the test filed under Homo sapiens turned out to be 2.1; in test [7] it was 10.
For the compound `CC(=O)NCCC1=C(C(C)C)Cc2ccc3c(c21)CCO3`, the Ki was found to be 0.018 nM in test [1] and 0.024 nM in test [2]. Besides, the Ratio Ki in the test listed under Homo sapiens stood at 1.3.
In the same order, the values of `CC(=O)NCCC1=C(c2ccc(C(C)(C)C)cc2)Cc2ccc3c(c21)CCO3` are 0.77 nM, 1.4 nM and 1.8.
In the same order, the values of `COc1ccccc1C1=C(CCNC(C)=O)c2c(ccc3c2CCO3)C1` are 0.02 nM, 1.1 nM and 53.
With `CCNC(=O)NCCC1=C(C(C)C)Cc2ccc3c(c21)CCO3`, the Ki was determined as 0.084 nM in test [1] and 1.1 nM in test [2]. In the test listed under Homo sapiens, the Ratio Ki was 13.
For the compound `CC(=O)NCCC1=C(Cc2ccccc2)Cc2ccc3c(c21)CCO3`, in test [3], the EC50 was 0.513 nM. The Ki in [1] is 0.0085 nM; in test [2], 2.7 nM. The Ratio Ki in the test filed under Homo sapiens was determined as 316. Moreover, the Emax in test [8] was determined as 61.7%.
Turning to `COc1ccc(C2=C(CCNC(C)=O)c3c(ccc4c3CCO4)C2)cc1`, the results for the Ki in [1] and in test [2] were 0.037 nM and 3 nM, respectively. Also, in the test filed under Homo sapiens, the Ratio Ki came out at 81.
For the compound `CC(=O)NCCC1=C(Br)Cc2ccc3c(c21)CCO3`, the Ki in test [1] came to 0.014 nM; in [2] it was 0.0087 nM. In addition, the Ratio Ki in the test filed under Homo sapiens came to 0.61.
Turning to `CCC(=O)NCCC1=C(C(C)C)Cc2ccc3c(c21)CCO3`, the figures for the Ki in [1] and in test [2] were 0.011 nM and 0.013 nM, respectively. Further, the Ratio Ki in the test filed under Homo sapiens was determined as 1.3.
Taken in the same sequence, the figures for `CC(=O)NCCC1=C(c2csc3ccccc23)Cc2ccc3c(c21)CCO3` were 0.006 nM, 1.3 nM and 220.
